Experimental data from ChEMBL document CHEMBL3351507, “11H-Pyrido[3',2':4,5]pyrrolo[3,2-c]cinnoline and pyrido[3',2':4,5]pyrrolo[1,2-c][1,2,3]benzotriazine: two new ring systems with antitumor activity” (2014).
Activity calls are given as the source filed them. No cut-off for these calls is given here.

How the values were obtained:
786-0 = assay: Cytotoxicity against human 786-0 cells assessed as growth inhibition after 72 hrs by MTT assay; format: functional; details: 786-0, 72 h
[1] = Cytotoxicity against human EKVX cells assessed as growth inhibition after 72 hrs by MTT assay; format: functional
SW-620 = assay: Cytotoxicity against human SW620 cells assessed as growth inhibition after 72 hrs by MTT assay; format: functional; details: SW-620, 72 h
In short: (§1)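 NCI 60-cell-line panel screen. Compounds were tested at 5 concentrations in 10-fold dilution (10^-4 to 10^-8 M) across the full panel. GI50 was taken as the molar concentration giving 50% inhibition of net cell growth.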

[2] = Cytotoxicity against human PC3 cells assessed as growth inhibition after 72 hrs by MTT assay; format: functional; details: PC-3, 72 h; in short: as §1
CCRF-CEM = assay: Cytotoxicity against human CEM cells assessed as growth inhibition after 72 hrs by MTT assay; format: functional
In short: (§2)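 Cells were grown in medium with 10% heat-inactivated FBS plus penicillin/streptomycin: RPMI-1640 for Jurkat and CEM, DMEM for A-431, HAM's F12 for LoVo. The doxorubicin-resistant LoVo subclone was kept with 0.1 µg/mL doxorubicin. Cells were seeded at 5x10^3 per well and pre-incubated 24 h at 37 °C.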

Jurkat [3] = assay: Induction of apoptosis in human Jurkat cells assessed as lysosomal dysfunction at 250 to 500 nM after 24 hrs by acridine orange staining-based flow cytometry relative to control; format: functional, cell-based
In short: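 Jurkat cells were treated for 24 h at two concentrations, then stained with acridine orange. Flow cytometry (488 nm excitation, FL3 emission) scored red fluorescence of intact lysosomes. Mean ± SEM of at least 3 experiments, compared with control.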

[4] = Cytotoxicity against human OVCAR3 cells assessed as growth inhibition after 72 hrs by MTT assay; format: functional; details: OVCAR-3, 72 h; in short: as §1
Jurkat [5] = assay: Induction of apoptosis in human Jurkat cells assessed as caspase-8 activation at 500 nM after 6 hrs by plate reader analysis; format: functional, cell-based
In short: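 Jurkat cells were treated with 500 nM compound for 6 h and 24 h, then lysed. Lysates were incubated with pNA-conjugated substrates: Ac-DEVD (caspase-3), Ac-IETD (caspase-8) and LEHD (caspase-9). pNA release was read at 405 nm and normalized to Bradford protein. Results are expressed as fold increase over untreated control.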

[6] = Cytotoxicity against human HCT15 cells assessed as growth inhibition after 72 hrs by MTT assay; format: functional; details: HCT-15, 72 h
MDA-MB-231 = assay: Cytotoxicity against human MDA-MB-231 cells assessed as growth inhibition after 72 hrs by MTT assay; format: functional; details: MDA-MB-231, 72 h
[7] = Cytotoxicity against human UACC257 cells assessed as growth inhibition after 72 hrs by MTT assay; format: functional; details: UACC-257, 72 h; in short: as §1
A549 = assay: Cytotoxicity against human A549 cells assessed as growth inhibition after 72 hrs by MTT assay; format: functional; details: A549, 72 h
[8] = Cytotoxicity against human LoVo/DX cells assessed as growth inhibition after 72 hrs by MTT assay; format: functional; in short: as §2
TK-10 = assay: Cytotoxicity against human TK10 cells assessed as growth inhibition after 72 hrs by MTT assay; format: functional; details: TK-10, 72 h; in short: as §1
SK-MEL-28 = assay: Cytotoxicity against human SK-MEL-28 cells assessed as growth inhibition after 72 hrs by MTT assay; format: functional; details: SK-MEL-28, 72 h; in short: as §1
SK-MEL-5 = assay: Cytotoxicity against human SK-MEL-5 cells assessed as growth inhibition after 72 hrs by MTT assay; format: functional; details: SK-MEL-5, 72 h; in short: as §1
M14 = assay: Cytotoxicity against human M14 cells assessed as growth inhibition after 72 hrs by MTT assay; format: functional; details: M14, 72 h
SK-OV-3 = assay: Cytotoxicity against human SKOV3 cells assessed as growth inhibition after 72 hrs by MTT assay; format: functional; details: SK-OV-3, 72 h; in short: as §1
Jurkat [9] = assay: Cell cycle arrest in human Jurkat cells assessed as accumulation at S phase at 0.5 uM after 24 hrs by propidium iodide staining-based flow cytometry (reference value: 15.5%); format: functional
[10] = Cytotoxicity against human OVCAR4 cells assessed as growth inhibition after 72 hrs by MTT assay; format: functional; details: OVCAR-4, 72 h; in short: as §1
A498 = assay: Cytotoxicity against human A498 cells assessed as growth inhibition after 72 hrs by MTT assay; format: functional; details: A498, 72 h
COLO 205 = assay: Cytotoxicity against human COLO205 cells assessed as growth inhibition after 72 hrs by MTT assay; format: functional; details: COLO 205, 72 h
SR = assay: Cytotoxicity against human SR cells assessed as growth inhibition after 72 hrs by MTT assay; format: functional; in short: as §1
HOP-92 = assay: Cytotoxicity against human HOP92 cells assessed as growth inhibition after 72 hrs by MTT assay; format: functional; details: HOP-92, 72 h
MDA-MB-435 = assay: Cytotoxicity against human MDA-MB-435 cells assessed as growth inhibition after 72 hrs by MTT assay; format: functional; details: MDA-MB-435, 72 h
HCC 2998 = assay: Cytotoxicity against human HCC2998 cells assessed as growth inhibition after 72 hrs by MTT assay; format: functional; details: HCC 2998, 72 h
ACHN = assay: Cytotoxicity against human ACHN cells assessed as growth inhibition after 72 hrs by MTT assay; format: functional
Jurkat [11] = assay: Cell cycle arrest in human Jurkat cells assessed as accumulation at G1 phase at 0.25 uM after 24 hrs by propidium iodide staining-based flow cytometry (reference value: 62.6%); format: functional
RPMI-8226 = assay: Cytotoxicity against human RPMI8226 cells assessed as growth inhibition after 72 hrs by MTT assay; format: functional; details: RPMI-8226, 72 h; in short: as §1
[12] = Cytotoxicity against human OVCAR8 cells assessed as growth inhibition after 72 hrs by MTT assay; format: functional; details: OVCAR-8, 72 h; in short: as §1
BT-549 = assay: Cytotoxicity against human BT549 cells assessed as growth inhibition after 72 hrs by MTT assay; format: functional; details: BT-549, 72 h
SK-MEL-2 = assay: Cytotoxicity against human SK-MEL-2 cells assessed as growth inhibition after 72 hrs by MTT assay; format: functional; details: SK-MEL-2, 72 h; in short: as §1
[13] = Cytotoxicity against human Hs578T cells assessed as growth inhibition after 72 hrs by MTT assay; format: functional; details: Hs-578T
SN12C = assay: Cytotoxicity against human SN12C cells assessed as growth inhibition after 72 hrs by MTT assay; format: functional; in short: as §1
NCI-H23 = assay: Cytotoxicity against human NCI-H23 cells assessed as growth inhibition after 72 hrs by MTT assay; format: functional; details: NCI-H23, 72 h
Jurkat [14] = assay: Induction of apoptosis in human Jurkat cells assessed as loss of plasma membrane asymmetry at 250 to 500 nM after 6 hrs by annexin V-FITC/propidium iodide staining-based flow cytofluorimetric analysis; format: functional, cell-based
In short: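 Jurkat cells were incubated with 250 or 500 nM compound for 6 h or 24 h. They were then double-stained with Annexin V-FITC and propidium iodide and analysed by flow cytometry (488 nm excitation; emission 525 and 585 nm). Mean ± SEM of 3 experiments.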

[15] = Binding affinity to DNA (unknown origin) at compound to DNA ratio 0.01 to 0.04 by linear dichroism method
In short: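 Linear dichroism spectra were recorded at different compound/DNA ratios in 10 mM phosphate buffer, pH 7.2.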

Structure (SMILES) | GI50 (786-0) [nM] | GI50 [1] [nM] | GI50 (SW-620) [nM] | GI50 [4] [nM] | GI50 [6] [nM] | GI50 (MDA-MB-231) [nM] | GI50 [7] [nM] | GI50 (A549) [nM] | GI50 (TK-10) [nM] | GI50 (SK-MEL-28) [nM] | GI50 (SK-MEL-5) [nM] | GI50 (M14) [nM] | GI50 (SK-OV-3) [nM] | GI50 [10] [nM] | GI50 (A498) [nM] | GI50 (COLO 205) [nM] | GI50 (SR) [nM] | GI50 (HOP-92) [nM] | GI50 (MDA-MB-435) [nM] | GI50 (HCC 2998) [nM] | further results
COc1cc2nnn3c4ncccc4c(N=O)c3c2cc1OC | 230 | 3310 | 210 | 460 | 1620 | 2600 | 4540 | 13300 | 5260 | 9100 | 12600 | 1710 | 4020 | 1910 | 15800 | 5260 | 18 | 39 | 2380 | 1000 | GI50 [2]: 2360 nM; GI50 (CCRF-CEM): 240 nM; Activity (Jurkat [3]): inactive; Activity (Jurkat [5]): Active; GI50 [8]: 4330 nM; Activity (Jurkat [9]): 24.7%; GI50 (ACHN): 250 nM; Activity (Jurkat [11]): 37.3%; GI50 (RPMI-8226): 110 nM; GI50 [12]: 820 nM; GI50 (BT-549): 5530 nM; GI50 (SK-MEL-2): 17300 nM; GI50 [13]: 6800 nM; GI50 (SN12C): 1800 nM; GI50 (NCI-H23): 2220 nM; Activity (Jurkat [14]): inactive; Activity [15]: inactive
COc1ccc2c(c1)nnn1c3ncccc3c(N=O)c21 | 330 | 3380 | 270 | 1110 | 3130 | 1260 | 8210 | 10800 | 5080 | 3480 | 5010 | 1570 | 1680 | 1290 | 1270 | 680 | 9 | 42 | 1940 | 7230 | GI50 (CCRF-CEM): 220 nM; Activity (Jurkat [3]): inactive; Activity (Jurkat [5]): Active; GI50 [8]: 650 nM; Activity (Jurkat [9]): 27.2%; GI50 (ACHN): 94 nM; Activity (Jurkat [11]): 35.5%; GI50 (RPMI-8226): 260 nM; GI50 [12]: 3900 nM; GI50 (BT-549): 5060 nM; GI50 (SK-MEL-2): 2180 nM; GI50 [13]: 1170 nM; GI50 (SN12C): 1400 nM; GI50 (NCI-H23): 5170 nM; Activity (Jurkat [14]): inactive; Activity [15]: inactive
O=Nc1c2cccnc2n2nnc3ccc(Cl)cc3c12 | 840 | 1830 | 190 | 250 | 960 | 680 | 3070 | 2200 | 940 | 1060 | 3820 | 1190 | 2980 | 980 | 1910 | 1000 | 17 | 100 | 1260 | 8400 | GI50 [2]: 740 nM; GI50 (ACHN): 330 nM; GI50 (RPMI-8226): 170 nM; GI50 [12]: 1800 nM; GI50 (BT-549): 1780 nM; GI50 (SK-MEL-2): 2280 nM; GI50 [13]: 1050 nM; GI50 (SN12C): 1460 nM; GI50 (NCI-H23): 1170 nM
COc1cc2nnc3c4cccnc4[nH]c3c2cc1OC | 320 | 2430 | 440 | 1150 | 1430 | 2690 | 3320 | 7900 | 2380 | 4490 | 7330 | 1790 | 2290 | 1600 | 2740 | 2960 | 39 | 210 | 2230 | 1950 | GI50 [2]: 1490 nM; GI50 (ACHN): 330 nM; GI50 (RPMI-8226): 190 nM; GI50 [12]: 1250 nM; GI50 (BT-549): 3700 nM; GI50 (SK-MEL-2): 11300 nM; GI50 [13]: 3700 nM; GI50 (SN12C): 2270 nM; GI50 (NCI-H23): 2340 nM
COc1ccc2c(c1)nnc1c3cccnc3[nH]c21 | 510 | 2820 | 380 | 960 | 2260 | 1420 | 7490 | 7900 | 4520 | 11800 | 5850 | 1070 | 2690 | 1410 | 8000 | 1130 | 31 | 82 | 1440 | 8230 | GI50 (CCRF-CEM): 650 nM; Activity (Jurkat [3]): inactive; Activity (Jurkat [5]): Active; GI50 [8]: 1210 nM; Activity (Jurkat [9]): 28.6%; GI50 (ACHN): 200 nM; Activity (Jurkat [11]): 30.2%; GI50 (RPMI-8226): 730 nM; GI50 [12]: 620 nM; GI50 (BT-549): 3430 nM; GI50 (SK-MEL-2): 1960 nM; GI50 [13]: 3470 nM; GI50 (SN12C): 1630 nM; GI50 (NCI-H23): 5500 nM; Activity (Jurkat [14]): inactive; Activity [15]: Active
